Compound activity as filed in PubChem.
NR2E3 ag-1 – activates human NR2E3 receptor; CHO-S Gal4-NCOR/VP16-NR2E3 two-hybrid, luciferase; inhibition of corepressor binding, % at 3.98 µM; actives 0.35% (n = 360,000);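 active = inhibition above the mean of all tested compounds plus 3 SD, cut at about 70% in these data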;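 note: 0% = DMSO with NR2E3 transfected cells and 100% = cells lacking NR2E3 construct; higher means lower luciferase signal from less NR2E3 corepressor binding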
Target sequence (Q9Y5X4 whole entry, looked up, the tested form may be a part): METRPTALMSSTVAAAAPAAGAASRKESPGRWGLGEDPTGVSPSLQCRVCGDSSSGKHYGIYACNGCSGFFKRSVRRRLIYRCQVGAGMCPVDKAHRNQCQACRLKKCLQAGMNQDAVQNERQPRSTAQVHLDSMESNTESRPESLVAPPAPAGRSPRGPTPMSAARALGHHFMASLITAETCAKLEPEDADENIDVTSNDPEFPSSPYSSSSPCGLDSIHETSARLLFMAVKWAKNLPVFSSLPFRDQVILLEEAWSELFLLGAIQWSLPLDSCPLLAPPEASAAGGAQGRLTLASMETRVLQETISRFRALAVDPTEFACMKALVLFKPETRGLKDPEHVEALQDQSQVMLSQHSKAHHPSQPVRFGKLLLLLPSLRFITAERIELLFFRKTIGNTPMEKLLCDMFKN
GalR3 antag – blocks the human galanin receptor 3; AID 651719; actives 0.44% (n = 360,000); HEK293 GalR3-CNG cAMP membrane potential fluorescence; galR3 body fused to GalR1 C-terminus; inhibition, % at 3 µM;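 active = inhibition above the screen-wide average plus 3 SD, cut at about 13% in these data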;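 note: forskolin and galanin both at EC90 stimulate the cells; cAMP rise reported by CNG channel membrane potential dye signal; 0% = forskolin plus galanin with DMSO and 100% = forskolin alone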
Target sequence (O60755 1-299 limits assumed): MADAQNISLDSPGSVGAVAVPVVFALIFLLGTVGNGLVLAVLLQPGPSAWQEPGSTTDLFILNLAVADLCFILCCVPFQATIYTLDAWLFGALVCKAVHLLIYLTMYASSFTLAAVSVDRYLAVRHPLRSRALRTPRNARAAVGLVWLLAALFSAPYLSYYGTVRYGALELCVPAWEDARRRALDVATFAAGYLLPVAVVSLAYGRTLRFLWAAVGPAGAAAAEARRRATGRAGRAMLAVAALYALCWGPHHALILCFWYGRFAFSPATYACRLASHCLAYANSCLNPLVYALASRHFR
NR2E3 ag-2 – NR2E3 (human) agonism; Q9Y5X4; GST-NR2E3/biotin-RetCOR TR-FRET, 1536-well; inhibition of corepressor binding, % at 4.78 µM; actives 0.12% (n = 320,000); AID 2300;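 active = percent inhibition above the cutoff of mean plus 3 SD of all tested compounds, set per screening campaign, cut at about 20% in these data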;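 note: 0% = DMSO wells and 100% = biotin wells as full block of FRET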
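Material – GST-tagged NR2E3 plus biotinylated RetCOR corepressor · Quantity – NR2E3 fusion 1.35 nM · Times – 5 h incubation at 4 °C · Medium – pH 7.5 Tris-based buffer · Technique – TR-FRET, Eu(K)-anti-GST donor, streptavidin-D2 acceptor, ex 340, em 617/671 nm · Benchmarks – high control biotin, low control 0.6% DMSO · Format – 1536-well plates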
MsrA act – activators of bovine methionine sulfoxide reductase A. purified bovine MsrA, absorbance read-out. activation, % at 10.6 µM. actives 0.3% (n = 360,000). AID 602163; in the data active = activation above about 7.5%;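 note: 0% = vehicle and 100% = reference activator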
MsrA inh – bovine MsrA inhibition; purified bovine MsrA, absorbance read-out; actives 0.75% (n = 360,000); inhibition, % at 15.5 µM; in the data active = inhibition above about 4.5%;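 note: 0% = vehicle wells with enzyme and 100% = reference inhibitor wells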
NadD inh – blocks S. aureus nicotinate mononucleotide adenylyltransferase; purified NadD enzyme, colorimetric absorbance read-out; inhibition, % at 20 µM; actives 0.78% (n = 360,000); AID 602399; in the data active = inhibition above about 26%
GalR3 conf – GalR3 (human) antagonism, confirmation | shares compounds with GalR3 antag | HEK293 GalR3 CNG cAMP biosensor, membrane potential fluorescence; galR3 fused to GalR1 carboxy tail; challenged with forskolin and galanin at EC90 | inhibition, % at 3 µM | actives 59% (n = 1,600);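 active = inhibition above the primary screen's cutoff, the mean inhibition of all screened compounds plus 3 SD, cut at about 13% in these data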;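 note: 0% = forskolin plus galanin and 100% = forskolin alone with DMSO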
HEK-CNG parental – acts as nonspecific agonist in parental HEK-CNG cells | activation, % at 3 µM | actives 10% (n = 1,600) | HEK293-CNG parental cells, cAMP membrane potential fluorescence; normalised: DMSO wells 0%, forskolin wells 100% | AID 652268 | shares compounds with GalR3 antag; in the data active = activation above about 1.3%
Starred values were filed as active, the others as inactive; . = no result given; ! = a repeat was not active. Rows were chosen to be rich in hits. Some 2.5% of all compounds tested hit in one or more screens of this group.

SMILES	NR2E3 ag-1	GalR3 antag	NR2E3 ag-2	MsrA act	MsrA inh	NadD inh	GalR3 conf	HEK-CNG parental
Cc1ccc(Oc2ccccc2NC(=O)CSCC(=O)Nc2cc(C)on2)cc1	-6.3	84.3*	0.1	-1.6	1.4	-3.0	68.3*	0.2
Cc1ccccc1NC(=O)c1cccc(S(=O)(=O)N2CCOCC2)c1	-15.9	-10.4	4.8	-1.4	-0.7	5.5	.	.
COc1ccc(NS(=O)(=O)c2ccc(NC(=O)c3ccc(N(C)S(C)(=O)=O)cc3)cc2)c(OC)c1	-40.5	98.8*	1.6	-2.8	-0.2	6.6	106.8*	-0.8
COc1ccccc1C(=O)NCCC(=O)NCCOc1ccccc1	0.4	-5.6	-0.3	0.1	-0.9	-1.4	.	.
Cc1ccc(-n2c(=O)cc(N3CCN(C(=O)c4ccco4)CC3)[nH]c2=O)cc1	-23.1	15.1*	1.9	2.7	-0.4	-3.8	-0.2	0.1
COc1cccc2c(=O)c3c([nH]c12)OC(C)(C)C3	-3.9	-4.5	3.4	-6.1	1.4	-8.1	.	.
CCN(CC)S(=O)(=O)c1ccc(C(=O)Nc2ccc(Cc3ccncc3)cc2)cc1	46.9	33.5*	0.3	-3.8	1.3	3.2	75.9*	-0.4
CCC(C)Sc1nnc(NC(=O)C2CCN(C(=O)c3ccco3)CC2)s1 (stereo not given)	19.2	0.0	4.1	-6.9	-0.7	-4.1	.	.
CC(C)c1ccc(/C=C/C(=O)NC(=S)Nc2ccc(CN3CCOCC3)cc2)cc1	-46.7	46.3*	5.9	3.4	3.7	1.9	75.2*	22.0*
Cc1cc(C)cc(NC(=O)COC(=O)C2CC3C=CC2C3)c1 (stereo not given)	6.0	-8.4	.	-0.2	-1.3	-0.8	.	.
Cc1ccc(CNC(=O)c2nc3nc(C)cc(C)n3n2)cc1	0.1	2.4	3.8	-1.4	0.1	-1.1	.	.
c1ccc(-c2ccc(C3=Nn4c(nnc4-c4cccs4)SC3)cc2)cc1	-2.8	16.3*	1.2	-5.1	3.6	12.7	45.7*	1.8*
FC(F)(F)c1cc(-c2ccccc2)nc(N2CCCCCC2)n1	-11.6	14.7*	2.5	-2.9	0.4	0.4	3.5	0.1
CC(C)(C)n1ncc2c(=O)n(CC(=O)NCc3ccccc3)cnc21	-266.1	-0.9	1.4	-1.6	0.0	8.9	.	.
Cc1cccc(NC2=C(Cl)C(=O)OC2OC(C)C)c1 (stereo not given)	-25.8	14.2*	1.8	-5.4	1.5	-0.3	6.2	0.0
CCOc1cccc(C(=O)Nc2nccs2)c1	-44.2	-5.1	-1.0	-3.7	0.8	-3.1	.	.
Cc1cc(Cl)c(S(=O)(=O)NC2CCCC2)cc1OCC(=O)NC1CCCCC1	36.5	65.6*	0.5	1.9	0.1	-2.3	46.9*	0.2
Cc1nc2sc(C(=O)c3ccccc3)c(N)c2c(C)c1C	-48.8	13.1*	-3.0	-0.6	0.8	-1.5	2.1	-0.3
Cn1c(N)c(C(=O)CSc2nnc(N)s2)c(=O)n(C)c1=O	-7.2	-8.7	.	-8.2	1.1	-2.5	.	.
CN(CCO)c1cc(Sc2nc3ccccc3s2)c2nonc2c1[N+](=O)[O-]	33.0	27.8*	6.6	-9.0	2.8	-1.1	50.8*	0.6
Fc1cccc(-c2cc3nc4c(c(N5CCOCC5)n3n2)CCCC4)c1	-70.7	-1.0	-0.8	-7.9	0.6	1.1	.	.
COc1cc(NC(=O)COC(=O)c2ccc(S(=O)(=O)N3CC(C)CC(C)C3)cc2)c(C)cc1[N+](=O)[O-] (stereo not given)	12.9	.	-1.9	-6.2	.	2.2	.	.
COc1ccc(Cl)cc1CN1CCOCC1	-17.1	12.7*	3.2	-7.8	-0.5	-4.8	8.1	0.2
Cc1ccccc1NC(=O)N1CCCC1C(=O)NCc1cccs1 (stereo not given)	-6.1	.	3.0	0.0	-0.9	3.2	1.4	-1.5
Cc1c(C(=O)NN)sc(-c2ccccc2)c1C#N	0.4	15.9*	1.0	-1.9	1.8	4.0	1.0	0.3
SMILES	NR2E3 ag-1	GalR3 antag	NR2E3 ag-2	MsrA act	MsrA inh	NadD inh	GalR3 conf	HEK-CNG parental
O=C(NCC1CCCO1)/C(=C/c1cn(-c2ccccc2)nc1-c1cccnc1)NC(=O)c1ccccc1 (stereo not given)	-12.6	-0.6	-2.0	-1.4	0.5	7.1	.	.
COC(=O)c1ccc(NC(=O)c2ccc(CN3CCOCC3)cc2)cc1	-1.4	92.3*	1.3	-11.6	1.6	-7.8	4.5	0.0
CCCCC[C@H](O)/C=C/[C@H]1CCC(=O)[C@@H]1CCCCCCC(=O)N1CCCCC1CO (stereo not given in full)	14.7	79.2*	-0.8	1.2	-0.8	2.2	96.9*	-0.3
Cc1cc[n+](-c2[nH]c(=O)sc2/C=N/N=C(\[O-])c2ccncc2)cc1C	-3.9	-9.6	-2.3	-8.9	3.9	-1.6	.	.
C=CCN(CC=C)C(=O)COC(=O)c1ccc(Sc2ncn[nH]2)c([N+](=O)[O-])c1	-22.5	13.0*	0.1	2.1	-0.3	-6.7	4.8	-0.1
O=C(CSc1cccc[n+]1[O-])Nc1ccccc1Oc1ccccc1	38.8	-3.7	5.9	0.8	1.0	-6.9	.	.
COc1ccccc1C(=O)Nc1nnc(SCC(=O)Nc2ccc3c(c2)oc2ccccc23)s1	1.0	-9.8	-0.6	-2.7	-0.3	13.4	.	.
COc1ccc(/C=N/NC(=O)c2ccn[nH]2)cc1COc1ccc(F)cc1	3.6	-7.3	1.6	-16.4	2.2	9.9	.	.
CCc1ccc(OCC(=O)Nc2ccc(-c3cc4ccccc4oc3=O)c(OC)c2)cc1	-54.3	26.0*	3.3	2.4	1.1	-9.1	66.3*	0.4
Cc1ccc(S(=O)(=O)N(C)Cc2cc3cc(C)ccc3[nH]c2=O)cc1	-5.8	4.2	3.1	2.9	0.4	-10.4	.	.
Cc1ccc(Sc2sc(=O)n(C)c2S(=O)(=O)c2ccc(C)cc2)cc1	14.8	20.2*	-1.1	-3.7	1.0	-9.2	2.3	0.4
CC(=O)N1CCN(c2ccc(NC(=S)NC(=O)COc3ccc(C(C)(C)C)cc3)cc2)CC1	-11.9	29.8*	2.0	-1.9	-0.8	-6.2	95.2*	-0.6
CSC1=NCCN1C(=O)c1cccc(C(F)(F)F)c1	-26.1	-2.2	0.2	1.3	0.6	1.5	.	.
COc1ccc(-c2ccc3c(c2)S(=O)(=O)c2cccc(C(=O)N4CCN(c5ccc(Cl)cn5)CC4)c2C3=O)cc1OC	-6.5	-0.1	.	-3.4	1.1	28.2	.	.
O=C(N/N=C(\c1ccccc1)c1cccnc1)c1cccc(F)c1	32.0	42.3*	1.9	-8.2	3.0	-3.2	38.0*	0.4
